Assay results gathered from unrelated publications.
Read-out: cell growth or viability

The inhibition of `COc1ccc(CNC[C@@](C)(O)[C@@H]2CC[C@@H](C)C[C@H]2OCc2ccccc2)cc1` is reported as 42.9% (A2780; MTT; 10 µM, 72 h).
For `O=C(NO)c1ccc(CNc2nc3cccc(-c4ccc5c(c4)OCO5)n3n2)cc1`, the GI50 was 520 nM (TK-10; SRB).
The inhibition of `C[C@@H]1CC[C@@H]([C@](O)(CNCc2ccccc2)COCc2ccccc2)[C@H](OCc2ccccc2)C1` is reported as 91.1% (A2780; MTT; 30 µM, 72 h).
`COc1nc(NCc2cn(-c3ccc(C(=O)Nc4ccc(Br)cc4)cc3)nn2)nc(OC)n1` gave an IC50 of 674 nM (Caco-2; MTT; 72 h).
The IC50 of `C=C(F)C(=O)N1CCN(c2nc(OC[C@@H]3CCCN3C)nc3c2CCN(c2cccc4cccc(Cl)c24)C3)C[C@@H]1CC#N` is reported as over 10000 nM (HCC44; ATP luminescence).
`CC(=O)Nc1ccc(Oc2ccc(C(=O)C(Cl)Cl)cc2[N+](=O)[O-])cc1` gave an inhibition of 97.6% (NCI-H1650; MTT; 2.5 µM).
`C[C@@H]1CC[C@@H]([C@](C)(O)CNCc2ccccc2)[C@H](OCc2ccccc2)C1` gave an inhibition of 91.6% (A2780; MTT; 10 µM, 72 h).
The inhibition of `O=C(c1ccc(Oc2ccc(Br)cc2)c([N+](=O)[O-])c1)C(Cl)Cl` is reported as 96.1% (NCI-H1650; MTT; 2.5 µM).
For `C=CC(=O)c1cccnc1Nc1cc(C(F)(F)F)ccc1OCc1ccccc1`, the GI50 was 11200 nM (NCI-H28; CCK-8; 72 h).
`COc1cccc2c1C(=O)c1c(O)c3c(c(O)c1C2=O)C[C@@](O)(C(=O)CO)C[C@@H]3O[C@H]1C[C@H](N)[C@H](O)[C@H](C)O1` gave a viability of 31.6% (Caco-2; MTT; 25 µg/mL, 48 h, serum-free).
`C[C@@H]1CC[C@@H]([C@](O)(CNCc2ccc(F)cc2)COCc2ccc(F)cc2)[C@H](OCc2ccc(F)cc2)C1` gave an inhibition of 95.3% (A2780; MTT; 30 µM, 72 h).
For `O=C(c1ccccc1)c1ccc(Oc2ccc(C(=O)C(Cl)Cl)cc2[N+](=O)[O-])cc1`, the inhibition was 96.5% (NCI-H1650; MTT; 2.5 µM).
With `COc1ccc(C(=O)Nc2ccc(-n3cc(CNc4nc(OC)nc(OC)n4)nn3)cc2)cc1` the IC50 was 722 nM (Caco-2; MTT; 72 h).
For `COc1ccc(COC[C@@](O)(CNCc2ccccc2)[C@@H]2CC[C@@H](C)C[C@H]2OCc2ccc(OC)cc2)cc1`, the inhibition was 98% (A2780; MTT; 10 µM, 72 h).
The GI50 of `C=CC(=O)c1cccnc1Nc1cccc(C(F)(F)F)c1` is reported as 5110 nM (NCI-H28; CCK-8; 72 h).
For `COc1nc(NCc2cn(-c3ccc(C(=O)Nc4ccc([N+](=O)[O-])cc4)cc3)nn2)nc(OC)n1`, the IC50 was 724 nM (Caco-2; MTT; 72 h).
With `CC(=O)OCCCOc1ccc(C(=O)C(Cl)Cl)cc1[N+](=O)[O-]` the inhibition was 39.6% (NCI-H1650; MTT; 2.5 µM).
`COc1ccccc1CNC[C@@](C)(O)[C@@H]1CC[C@@H](C)C[C@H]1OCc1ccccc1` gave an inhibition of 58.5% (A2780; MTT; 10 µM, 72 h).
`O=C(c1ccc(Oc2ccc3cc(Br)ccc3c2Cl)c([N+](=O)[O-])c1)C(Cl)Cl` gave an inhibition of 97% (NCI-H1650; MTT; 2.5 µM).
`C=CC(=O)NC1CCN(c2ncc3ncnc(Nc4ccc(Oc5ccc6c(c5)ncn6C)c(C)c4)c3n2)CC1` gave an EC50 of 934 nM (HCC44).
`O=C1c2ccccc2C(=O)c2c(Oc3ccc(C(=O)C(Cl)Cl)cc3[N+](=O)[O-])cccc21` gave an inhibition of 28.7% (NCI-H1650; MTT; 2.5 µM).
With `COc1nc(NCc2cn(-c3ccc(NC(=O)c4ccc(Br)cc4)cc3)nn2)nc(OC)n1` the IC50 was 689 nM (Caco-2; MTT; 72 h).
The inhibition of `O=C(c1ccc(Oc2ccc(-c3ccccc3)cc2)c([N+](=O)[O-])c1)C(Cl)Cl` is reported as 97.5% (NCI-H1650; MTT; 2.5 µM).
For `C[C@@H]1CC[C@@H]([C@](O)(CNCc2cccc3ccccc23)COCc2ccccc2)[C@H](OCc2ccccc2)C1`, the inhibition was 90.7% (A2780; MTT; 10 µM, 72 h).
`C=CC(=O)N1CCN(c2nc(=O)n(-c3c(C)ccnc3C(C)C)c3nc(-c4c(O)cccc4F)c(F)cc23)[C@@H](C)C1` has an IC50 of 90.1 nM (NCI-H2122; ATP luminescence).
For `C[C@@H]1CC[C@@H]([C@](O)(CNCc2ccccc2)COCc2ccc(F)cc2)[C@H](OCc2ccc(F)cc2)C1`, the inhibition was 95.2% (A2780; MTT; 10 µM, 72 h).
With `O=C(c1ccc(Oc2ccc(OCc3ccccc3)cc2)c([N+](=O)[O-])c1)C(Cl)Cl` the inhibition was 96.9% (NCI-H1650; MTT; 2.5 µM).
